Data taken from ChEMBL document CHEMBL1156387, “Novel esters of glaucarubolone as inducers of terminal differentiation of promyelocytic HL-60 cells and inhibitors of 7,12-dimethylbenz[a]anthracene-induced preneoplastic lesion formation in mouse mammary organ culture” (J Nat Prod, 2001).
pEC50, pIC50: −log10 of the molar value.

Legend:
HL-60 [1] = assay: Selectivity index, ratio of cytotoxic IC50 to antiproliferative IC50 for human HL60 cells; format: functional
Summary of the method: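 Index = cytotoxic IC50 (trypan blue, 4-day HL-60 exposure) divided by antiproliferative IC50 ([3H]thymidine incorporation), each from dose–response with at least five points.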

HL-60 [2] = assay: Induction of cell differentiation in human HL60 cells assessed as superoxide anion production after 4 days by NBT reduction assay; format: functional, cell-based; details: HL-60, 96 h
Summary of the method: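 Cells diluted to 10^5/mL and recovered overnight were exposed 4 days to samples (0.1% v/v DMSO final). Cell suspension (10^6 cells) was mixed 1:1 with NBT 2 mg/mL plus TPA 1 μg/mL in PBS and held 1 h at 37 °C. Formazan-positive cells were counted microscopically among >200 cells. EC50 from 5–7 concentrations in duplicate; 1α,25-dihydroxyvitamin D3 served as reference.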

HL-60 [3] = assay: Antiproliferative activity against human HL60 cells assessed as inhibition of [3H]thymidine incorporation after 4 days by liquid scintillation counter; format: functional, cell-based
Summary of the method: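 HL-60 cells in log phase diluted to 10^5 cells/mL, preincubated 18 h, then exposed to samples in DMSO (final 0.1% v/v; DMSO-only controls) for 4 days. Cells then pulsed with [3H]thymidine (0.5 μCi/mL, 65 Ci/mmol) for 18 h at 37 °C, 5% CO2, harvested onto glass fiber filters, scintillation counted; incorporation per 10^6 cells as % of DMSO control. IC50 from 5–7 concentrations in duplicate.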

HL-60 [4] = assay: Cytotoxicity against human HL60 cells assessed as loss of membrane integrity after 4 days by trypan blue exclusion assay; format: functional, cell-based; details: HL-60, 96 h
Summary of the method: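 After 18 h recovery at 10^5 cells/mL, HL-60 cells were treated 4 days with samples (final DMSO 0.1% v/v). Cells were mixed 1:4 with trypan blue (0.2% w/v in PBS), held at least 5 min at room temperature and counted by hemocytometer. Viability was taken from duplicate samples; IC50 from 5–7 concentrations in duplicate.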

| SMILES | Ratio IC50 (HL-60 [1]) | pEC50 (HL-60 [2]) | pIC50 (HL-60 [3]) | pIC50 (HL-60 [4]) |
| --- | --- | --- | --- | --- |
| CC1=CC(=O)[C@@H](O)[C@]2(C)[C@H]3[C@]4(O)OC[C@]35[C@H]([C@@H](C)[C@H]4O)[C@@H](OC(=O)CC(C)C)C(=O)O[C@@H]5C[C@@H]12 | 1.5 | < 5.70 | 6.00 | 5.82 |
| CC[C@](C)(O)C(=O)O[C@H]1C(=O)O[C@@H]2C[C@H]3C(C)=CC(=O)[C@@H](O)[C@]3(C)[C@H]3C4(O)OC[C@]32[C@@H]1[C@@H](C)[C@H]4O (single isomer, unassigned) [GLAUCARUBINONE] | 2.1 | 5.74 | 6.30 | 6.00 |
| CC1=CC(=O)[C@@H](O)[C@]2(C)[C@H]3[C@]4(O)OC[C@]35[C@H]([C@@H](C)[C@H]4O)[C@@H](OC(=O)CN(C)C)C(=O)O[C@@H]5C[C@@H]12 | 1.6 | 6.30 | 6.30 | 6.10 |
| CC[C@@](O)(CC(=O)O[C@H]1C(=O)O[C@@H]2C[C@H]3C(C)=CC(=O)[C@@H](O)[C@]3(C)[C@H]3[C@]4(O)OC[C@]32[C@@H]1[C@@H](C)[C@H]4O)C(C)C | 1.2 | 7.77 | 7.96 | 7.89 |
| CC1=CC(=O)[C@@H](O)[C@]2(C)[C@H]3[C@]4(O)OC[C@]35[C@H]([C@@H](C)[C@H]4O)[C@@H](OC(=O)C=C(C(C)C)C(C)C)C(=O)O[C@@H]5C[C@@H]12 | 1.9 | 7.05 | 7.15 | 6.89 |
| CC1=CC(=O)[C@@H](O)[C@]2(C)[C@H]3[C@]4(O)OC[C@]35[C@H]([C@@H](C)[C@H]4O)[C@@H](O)C(=O)O[C@@H]5C[C@@H]12 [GLAUCARUBOLONE] | 3.3 | 5.89 | 6.40 | 5.89 |
| CC1=CC(=O)[C@@H](O)[C@]2(C)[C@H]3[C@]4(O)OC[C@]35[C@H]([C@@H](C)[C@H]4O)[C@@H](OC(=O)CC(C)(C)O)C(=O)O[C@@H]5C[C@@H]12 [SOULARUBINONE] | 4.2 | 6.70 | 7.00 | 6.40 |
| CC1=CC(=O)[C@@H](O)[C@]2(C)[C@H]3[C@@H](O)[C@H](O)[C@@]4(C)OC[C@@]35[C@@H](C[C@@H]12)OC(=O)[C@H](O)[C@@H]45 [YADANZIOLIDE C] | >6.7 | 5.00 | 5.82 | < 5.00 |
| CC1=CC(=O)[C@@H](O)[C@]2(C)[C@H]3[C@]4(O)OC[C@]35[C@H]([C@@H](C)[C@H]4O)[C@@H](OC(=O)CC(C)(C)OP(=O)(O)O)C(=O)O[C@@H]5C[C@@H]12 | 6.5 | 5.52 | 6.15 | 5.36 |
| CC1=CC(=O)[C@@H](O)[C@]2(C)[C@H]3[C@]4(O)OC[C@]35[C@H]([C@@H](C)[C@H]4O)[C@@H](OC(=O)C[C@]3(O)CC(C)CCC3C(C)C)C(=O)O[C@@H]5C[C@@H]12 (some centres not stated) | 2.3 | 6.52 | 6.40 | 6.05 |
| CC1=CC(=O)[C@@H](O)[C@]2(C)[C@H]3[C@]4(O)OC[C@]35[C@H]([C@@H](C)[C@H]4O)[C@@H](OC(=O)C(=O)O[C@H]3C(=O)O[C@@H]4C[C@H]6C(C)=CC(=O)[C@@H](O)[C@]6(C)[C@H]6[C@]7(O)OC[C@]64[C@@H]3[C@@H](C)[C@H]7O)C(=O)O[C@@H]5C[C@@H]12.O=C(O)C(=O)O | 3.6 | < 5.82 | 6.30 | 5.74 |
| CC[C@@H](C)C(=O)O[C@H]1C(=O)O[C@@H]2C[C@H]3C(C)=CC(=O)[C@@H](O)[C@]3(C)[C@H]3[C@@H](O)[C@H](O)[C@]4(C)OC[C@]32[C@@H]14 [SIMALIKALACTONE D] | – | < 6.70 | < 6.70 | 6.70 |
